Blank lines part the entries; values can stand above or below the compound they belong to. Activity calls are given as the source filed them. No cut-off for these calls is given here.
How the values were obtained:
Mus musculus [1] = test: In vivo inhibition of FAAH in C57Bl/6J mouse assessed as increase in AEA level in brain at 30 mg/kg, ip after 3 hrs relative to vehicle-treated control; type: functional; conditions: route intraperitoneal
How it was run: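 Male C57Bl/6J mice (<6 months, 20–28 g), n = 3, received 30 mg/kg i.p. in 18:1:1 saline/ethanol/emulphor at 10 μL/g. Brains were taken 3 h later and homogenized in CHCl3/MeOH/Tris with d4-PEA, d4-AEA and pentadecanoic acid standards. The organic extract was quantified by LC–ESI-MS/MS in positive mode and compared with vehicle-treated mice.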

Mus musculus [2] = test: In vivo inhibition of FAAH in C57Bl/6J mouse assessed as increase in OEA level in brain at 30 mg/kg, ip measured after > 6 hrs; type: functional, organism-based; design: dose 30 mg/kg
Mus musculus [3] = organism: Mus musculus; test: Selectivity ratio of IC50 for mouse brain membrane MAGL to IC50 for mouse FAAH
Mus musculus [4] = test: In vivo inhibition of FAAH in C57Bl/6J mouse assessed as increase in OEA level in brain at 30 mg/kg, ip measured within 1.5 to 3 hrs; type: functional, organism-based; design: dose 30 mg/kg
Mus musculus [5] = organism: Mus musculus; test: Selectivity ratio of IC50 for mouse brain membrane ABHD6 to IC50 for mouse FAAH
Mus musculus [6] = test: In vivo inhibition of FAAH in C57Bl/6J mouse assessed as increase in PEA level in brain at 30 mg/kg, ip measured after > 6 hrs; type: functional, organism-based; design: dose 30 mg/kg
Mus musculus [7] = test: In vivo inhibition of FAAH in C57Bl/6J mouse assessed as increase in AEA level in brain at 30 mg/kg, ip measured after > 6 hrs; type: functional, organism-based; design: dose 30 mg/kg
Mus musculus [8] = organism: Mus musculus; test: Selectivity ratio of IC50 for mouse brain membrane KIAA1363 to IC50 for mouse FAAH
[9] = biological target: T1, Fatty-acid amide hydrolase 1 (Rattus norvegicus, UniProt P97612); test: Time-dependent inhibition of recombinant rat FAAH expressed in Escherichia coli assessed as breakdown of [14C]-oleamide preincubated for 6 hrs by Dixon plot analysis
T1 sequence (P97612 whole entry): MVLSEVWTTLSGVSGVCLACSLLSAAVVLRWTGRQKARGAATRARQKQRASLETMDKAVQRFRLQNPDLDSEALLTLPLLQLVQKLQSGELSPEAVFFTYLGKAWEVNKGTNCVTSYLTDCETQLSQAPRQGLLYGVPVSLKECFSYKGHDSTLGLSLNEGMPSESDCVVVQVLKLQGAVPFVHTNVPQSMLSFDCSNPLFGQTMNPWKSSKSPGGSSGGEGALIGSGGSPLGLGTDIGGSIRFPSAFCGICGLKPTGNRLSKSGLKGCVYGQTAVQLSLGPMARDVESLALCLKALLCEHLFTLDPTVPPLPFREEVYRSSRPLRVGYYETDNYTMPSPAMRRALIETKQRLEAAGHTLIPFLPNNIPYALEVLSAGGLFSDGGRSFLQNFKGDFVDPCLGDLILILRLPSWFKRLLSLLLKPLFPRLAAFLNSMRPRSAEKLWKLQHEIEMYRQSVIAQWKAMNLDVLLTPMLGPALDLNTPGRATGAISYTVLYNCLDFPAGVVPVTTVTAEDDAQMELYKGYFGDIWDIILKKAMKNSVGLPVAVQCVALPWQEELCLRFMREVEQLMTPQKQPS
How it was run: (§1)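 The reaction used 20 μM 14C-oleamide in pH 9.0 Tris/EDTA/Triton X-100/Hepes buffer at 20–23 °C, at three inhibitor concentrations. HCl-quenched time points were analysed by EtOAc extraction and TLC for oleic acid formation. Ki came from a Dixon plot.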

Mus musculus [10] = test: In vivo inhibition of FAAH in C57Bl/6J mouse assessed as increase in PEA level in brain at 30 mg/kg, ip measured within 1.5 to 3 hrs; type: functional, organism-based; design: dose 30 mg/kg
Mus musculus [11] = test: In vivo inhibition of FAAH in C57Bl/6J mouse assessed as increase in AEA level in brain at 30 mg/kg, ip measured within 1.5 to 3 hrs; type: functional, organism-based; design: dose 30 mg/kg
[12] = biological target: T1, Fatty-acid amide hydrolase 1; test: Time-dependent inhibition of recombinant rat FAAH expressed in Escherichia coli assessed as breakdown of [14C]-oleamide preincubated for 3 hrs by Dixon plot analysis; how it was run: as §1
[13] = biological target: T2, Fatty-acid amide hydrolase 1 (Rattus norvegicus) (UniProt P97612); test: Noncompetitive inhibition of recombinant rat FAAH expressed in Escherichia coli assessed as breakdown of [14C]-oleamide at 0.5 to 5 nM preincubated for 3 hrs by Lineweaver-Burk plot analysis
T2 sequence (whole entry): T1 sequence (P97612 whole entry)

[14] = biological target: T2, Fatty-acid amide hydrolase 1 (Rattus norvegicus); test: Irreversible inhibition of recombinant rat FAAH expressed in Escherichia coli assessed as remaining activity at IC80 preincubated for 3 hrs followed by 370 fold dilution measured after 18 hrs
[15] = biological target: T2, Fatty-acid amide hydrolase 1 (Rattus norvegicus); conditions: 1 to 10 nM
Mus musculus [16] = test: In vivo inhibition of FAAH in C57Bl/6J mouse assessed as increase in OEA level in brain at 30 mg/kg, ip measured within 2 to 3 hrs; type: functional, organism-based; design: dose 30 mg/kg
Mus musculus [17] = test: In vivo inhibition of FAAH in C57Bl/6J mouse assessed as increase in AEA level in brain at 30 mg/kg, ip measured within 2 to 3 hrs; type: functional, organism-based; design: dose 30 mg/kg
Mus musculus [18] = test: In vivo inhibition of FAAH in C57Bl/6J mouse assessed as increase in PEA level in brain at 30 mg/kg, ip measured within 2 to 3 hrs; type: functional, organism-based; design: dose 30 mg/kg
[19] = biological target: T2, Fatty-acid amide hydrolase 1 (Rattus norvegicus); conditions: 5 to 10 nM
[20] = biological target: T2, Fatty-acid amide hydrolase 1 (Rattus norvegicus); test: Noncompetitive inhibition of recombinant rat FAAH expressed in Escherichia coli assessed as breakdown of [14C]-oleamide at 3 to 5 nM preincubated for 3 hrs by Lineweaver-Burk plot analysis
[21] = biological target: T1, Fatty-acid amide hydrolase 1; test: Inhibition of recombinant rat FAAH expressed in Escherichia coli assessed as breakdown of [14C]-oleamide by Dixon plot analysis
How it was run: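 Purified rat FAAH expressed in E. coli, with no inhibitor preincubation. The enzyme was at 1 nM, or 800, 500 or 200 pM for tight binders. It was mixed with 20 μM 14C-oleamide in pH 9.0 Tris/EDTA/glycerol/Triton X-100/Hepes buffer at room temperature, with three inhibitor concentrations. Aliquots were quenched in 0.1 N HCl at three time points, extracted with EtOAc and separated by TLC. Ki came from a Dixon plot.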

[22] = biological target: T2, Fatty-acid amide hydrolase 1 (Rattus norvegicus); test: Competitive reversible inhibition of recombinant rat FAAH expressed in Escherichia coli using [14C]-oleamide as substrate at 3 to 5 nM preincubated for 3 hrs by Lineweaver-Burk plot analysis
[23] = Chemical stability in assay buffer assessed as compound hydrolysis after 6 hrs; type: physicochemical
[24] = Chemical stability in enzymatic assay buffer assessed as transient enzyme adduct formation; type: ADME
[25] = biological target: T2, Fatty-acid amide hydrolase 1 (Rattus norvegicus); test: Mixed-type inhibition of recombinant rat FAAH expressed in Escherichia coli assessed as breakdown of [14C]-oleamide preincubated for 3 hrs by Lineweaver-Burk plot analysis
[26] = biological target: T2, Fatty-acid amide hydrolase 1 (Rattus norvegicus); test: Noncompetitive inhibition of recombinant rat FAAH expressed in Escherichia coli assessed as breakdown of [14C]-oleamide at 1 to 3 nM preincubated for 3 hrs by Lineweaver-Burk plot analysis
[27] = biological target: T2, Fatty-acid amide hydrolase 1 (Rattus norvegicus); test: Noncompetitive inhibition of recombinant rat FAAH expressed in Escherichia coli assessed as breakdown of [14C]-oleamide at 1 to 5 nM preincubated for 3 hrs by Lineweaver-Burk plot analysis
[28] = biological target: T1, Fatty-acid amide hydrolase 1; test: Time-dependent inhibition of recombinant rat FAAH expressed in Escherichia coli assessed as breakdown of [14C]-oleamide preincubated for 1 hr by Dixon plot analysis; how it was run: as §1
[29] = biological target: T2, Fatty-acid amide hydrolase 1 (Rattus norvegicus); test: Competitive reversible inhibition of recombinant rat FAAH expressed in Escherichia coli using [14C]-oleamide as substrate at 1 to 5 nM preincubated for 3 hrs by Lineweaver-Burk plot analysis

Compound: CSC(=O)Cc1ccc(-c2cnc(C(=O)CCCCCCc3ccccc3)o2)nc1
inhibition [19]: Active

Compound: CS(=O)(=O)/C=C/c1ccc(-c2cnc(C(=O)CCCCCCc3ccccc3)o2)nc1
fold change (FC) (Mus musculus [1]): 2.8
Ratio IC50 (Mus musculus [3]): > 200
Ratio IC50 (Mus musculus [5]): > 10000
inhibition [20]: Active
Ratio IC50 (Mus musculus [8]): > 10000
Ki [12]: 0.3 nM
remaining activity after dilution [14]: Active

Compound: CSC(=O)c1ccc(-c2cnc(C(=O)CCCCCCc3ccccc3)o2)nc1
Ki [21]: 2 nM
inhibition [22]: Active
Ki [12]: 2 nM
Stability [23]: Stable
Stability [24]: Stable

Compound: CCOC(=O)/C=C/c1ccc(-c2cnc(C(=O)CCCCCCc3ccccc3)o2)nc1
inhibition [25]: Dose-dependent effect
remaining activity after dilution [14]: Active

Compound: C[S+]([O-])/C=C/c1ccc(-c2cnc(C(=O)CCCCCCc3ccccc3)o2)nc1 (configuration not stated)
fold change (FC) (Mus musculus [1]): 2.6
Ratio IC50 (Mus musculus [3]): > 200
Ratio IC50 (Mus musculus [5]): > 10000
Ratio IC50 (Mus musculus [8]): > 10000
inhibition [26]: Active
remaining activity after dilution [14]: Active

Compound: N#C/C=C/c1ccc(-c2cnc(C(=O)CCCCCCc3ccccc3)o2)nc1
inhibition [25]: Dose-dependent effect
Ki [9]: 2.7 nM
remaining activity after dilution [14]: Active

Compound: CCOS(=O)(=O)/C=C/c1ccc(-c2cnc(C(=O)CCCCCCc3ccccc3)o2)nc1
fold change (FC) (Mus musculus [1]): 3.2
Ratio IC50 (Mus musculus [3]): > 200
Ratio IC50 (Mus musculus [5]): > 10000
inhibition [27]: Active
Ratio IC50 (Mus musculus [8]): > 10000
Ki [28]: 0.3 nM
remaining activity after dilution [14]: Active

Compound: COC(=N)Cc1ccc(-c2cnc(C(=O)CCCCCCc3ccccc3)o2)nc1
Ratio IC50 (Mus musculus [3]): > 200
Ratio IC50 (Mus musculus [5]): > 10000
inhibition [20]: Active
Ratio IC50 (Mus musculus [8]): > 10000
Ki [9]: 0.6 nM
remaining activity after dilution [14]: Active

Further lines, with some results ahead:

Ratio IC50 (Mus musculus [3]): > 200
Ratio IC50 (Mus musculus [5]): > 10000
Ratio IC50 (Mus musculus [8]): > 10000
Ki [9]: 0.2 nM
Ki [12]: 0.2 nM
inhibition [13]: Active
remaining activity after dilution [14]: Active
Compound: O=C(CCCCCCc1ccccc1)c1ncc(-c2ccc(CBr)cn2)o1
fold change (FC) (Mus musculus [1]): 3.2
inhibition (Mus musculus [2]): Active
inhibition (Mus musculus [4]): Active
inhibition (Mus musculus [6]): Active
inhibition (Mus musculus [7]): Active
inhibition (Mus musculus [10]): Active
inhibition (Mus musculus [11]): Active

inhibition [15]: Active
Compound: O=C(CCCCCCc1ccccc1)c1ncc(-c2ccccn2)o1
inhibition (Mus musculus [16]): Active
inhibition (Mus musculus [17]): Active
inhibition (Mus musculus [18]): Active

Ki [9]: 24.6 nM
Compound: O=C(CCCCCCc1ccccc1)c1ncc(-c2ccc(CCl)cn2)o1

Ki [12]: 6.4 nM
Compound: CSCCCCCc1cnc(C(=O)CCCCCCc2ccccc2)o1

Ki [9]: 4 nM
Compound: N#CCCCCCc1cnc(C(=O)CCCCCCc2ccccc2)o1

Ratio IC50 (Mus musculus [3]): > 200
Ratio IC50 (Mus musculus [5]): > 10000
inhibition [27]: Active
Ratio IC50 (Mus musculus [8]): > 10000
Ki [9]: 0.5 nM
remaining activity after dilution [14]: Active
Compound: N#CCc1ccc(-c2cnc(C(=O)CCCCCCc3ccccc3)o2)nc1
fold change (FC) (Mus musculus [1]): 3.2
inhibition (Mus musculus [2]): Active
inhibition (Mus musculus [4]): Active
inhibition (Mus musculus [6]): Active
inhibition (Mus musculus [7]): Active
inhibition (Mus musculus [10]): Active
inhibition (Mus musculus [11]): Active

Ki [21]: 6.1 nM
Ki [9]: 6 nM
Ki [28]: 6.1 nM
Compound: O=C(CCCCCCc1ccccc1)c1ncc(CCCCCBr)o1

inhibition [29]: Active
Compound: COC(=O)c1ccc(-c2cnc(C(=O)CCCCCCc3ccccc3)o2)nc1

inhibition [22]: Active
Stability [23]: Stable
Compound: CSC(=O)CCCCc1cnc(C(=O)CCCCCCc2ccccc2)o1

Source: ChEMBL document CHEMBL3124899, “Design, synthesis, and characterization of α-ketoheterocycles that additionally target the cytosolic port Cys269 of fatty acid amide hydrolase” (J Med Chem, 2014)
